Assay [1] in a line: Antiproliferative activity against human LS 174T cells by cell viability analyzer. Conditions: LS174T. Format: functional, cell-based. An outline of the steps:
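LS174T colon cancer cells seeded at 3 × 10^4 cells/mL, treated next day with compounds at 1–300 nM (freshly made DMSO stocks diluted in buffer). Proliferation read by automated cell viability counting. Triplicate at each concentration; IC50 from concentration–response curves by nonlinear regression one-site fit.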

Assay [2] concerns the target S-adenosylmethionine synthase isoform type-2 (Homo sapiens) (UniProt P31153). As to the kind of experiment: Inhibition of recombinant His-tagged MAT2A (unknown origin) using L-methionine and ATP at 30 uM. The procedure, abridged: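 Purified His-tagged MAT2A holoenzyme (3 μg) preincubated with compound (30 μM final) 10 min at room temperature, then given L-methionine (50 μM) and ATP (50 μM) in 50 mM Tris pH 8.0, 50 mM KCl, MgCl2; 25 min at room temperature. Released Pi measured by malachite green absorbance at 635 nm; triplicate; activity expressed relative to reference lead.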

For assay [3], the target named is Voltage-gated inwardly rectifying potassium channel KCNH2 (Homo sapiens, UniProt Q12809). The experiment in a line: Inhibition of human ERG over-expressed in HEK293 cell membrane by [3H]dofetilide binding assay. Format: cell membranes.
Voltage-gated inwardly rectifying potassium channel KCNH2, sequence (Q12809 whole entry): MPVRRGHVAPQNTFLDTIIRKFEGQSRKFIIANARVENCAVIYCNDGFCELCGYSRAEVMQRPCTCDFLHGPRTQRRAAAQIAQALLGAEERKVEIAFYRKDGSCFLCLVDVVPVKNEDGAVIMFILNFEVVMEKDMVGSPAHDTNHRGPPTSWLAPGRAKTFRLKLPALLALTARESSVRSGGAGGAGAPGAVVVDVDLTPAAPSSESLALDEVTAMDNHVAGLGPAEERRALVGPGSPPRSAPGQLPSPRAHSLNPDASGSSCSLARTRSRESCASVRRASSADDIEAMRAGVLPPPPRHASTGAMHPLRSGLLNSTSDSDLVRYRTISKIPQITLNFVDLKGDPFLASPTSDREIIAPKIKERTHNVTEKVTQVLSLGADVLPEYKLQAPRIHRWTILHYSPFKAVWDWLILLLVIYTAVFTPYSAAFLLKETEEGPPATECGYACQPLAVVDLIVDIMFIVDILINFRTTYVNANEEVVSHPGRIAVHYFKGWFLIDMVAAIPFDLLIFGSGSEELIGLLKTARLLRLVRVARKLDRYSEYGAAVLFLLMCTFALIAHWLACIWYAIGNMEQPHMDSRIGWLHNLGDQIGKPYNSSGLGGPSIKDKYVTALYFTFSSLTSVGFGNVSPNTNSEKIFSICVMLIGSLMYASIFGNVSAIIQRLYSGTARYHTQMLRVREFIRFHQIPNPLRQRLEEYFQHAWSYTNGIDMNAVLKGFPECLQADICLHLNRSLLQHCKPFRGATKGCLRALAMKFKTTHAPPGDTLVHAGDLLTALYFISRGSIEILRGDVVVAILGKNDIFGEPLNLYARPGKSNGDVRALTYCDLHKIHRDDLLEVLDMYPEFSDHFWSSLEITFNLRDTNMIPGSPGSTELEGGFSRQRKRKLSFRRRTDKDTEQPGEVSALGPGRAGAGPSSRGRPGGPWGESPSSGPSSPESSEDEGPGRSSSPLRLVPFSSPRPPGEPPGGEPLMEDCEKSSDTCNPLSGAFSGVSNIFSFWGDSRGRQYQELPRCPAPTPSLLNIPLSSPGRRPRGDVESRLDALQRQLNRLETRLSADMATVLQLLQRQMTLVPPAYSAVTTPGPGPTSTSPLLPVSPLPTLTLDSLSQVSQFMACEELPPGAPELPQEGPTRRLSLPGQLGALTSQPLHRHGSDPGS
A short description of assay [4]: Ratio of IC50 for human ERG to IC50 for inhibition of human LS174T cell proliferation.

Each structure is given as a SMILES string. Calls of active or inactive are those of the source. The rule behind the calls is not given here.

This note sets out measurements from ChEMBL document CHEMBL3352175, “2',6'-Dihalostyrylanilines, pyridines, and pyrimidines for the inhibition of the catalytic subunit of methionine S-adenosyltransferase-2” (J Med Chem, 2014).

S-adenosylmethionine synthase isoform type-2 (Homo sapiens), sequence (P31153 whole entry, looked up, canonical isoform): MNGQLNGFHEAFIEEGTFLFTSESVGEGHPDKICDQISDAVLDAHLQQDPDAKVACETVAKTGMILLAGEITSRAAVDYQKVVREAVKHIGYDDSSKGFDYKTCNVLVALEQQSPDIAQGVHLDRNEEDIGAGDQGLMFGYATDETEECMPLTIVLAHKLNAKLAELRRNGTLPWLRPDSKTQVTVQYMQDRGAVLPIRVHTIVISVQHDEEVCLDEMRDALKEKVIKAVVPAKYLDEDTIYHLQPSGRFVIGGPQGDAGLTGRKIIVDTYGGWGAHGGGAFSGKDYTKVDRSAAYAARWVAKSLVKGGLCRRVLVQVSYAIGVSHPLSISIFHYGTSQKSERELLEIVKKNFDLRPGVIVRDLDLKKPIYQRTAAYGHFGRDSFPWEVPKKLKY

Take `CN(C)c1ncc(/C=C/c2c(F)cccc2Cl)cn1`: in assay [1], the half-inhibitory concentration (IC50) is over 200 nM.
Regarding `CNc1ncc(/C=C/c2c(F)cccc2F)cn1`, the half-inhibitory concentration (IC50) in assay [1] is over 200 nM. Besides, the inhibition result in assay [2] was “Active”.
For `CNc1ccc(/C=C/c2c(Cl)cccc2Cl)cn1`, the IC50 in assay [1] was 19.6 nM.
`CNc1ccc(/C=C/c2c(Cl)cccc2Cl)cc1` registered an IC50 in assay [1] of 50.1 nM. In addition, the inhibition entry in assay [2] was “Active”.
With `CN(C)c1ccc(/C=C/c2c(F)cccc2Cl)nc1`, the IC50 in assay [3] stood at 20700 nM; in assay [1], 20.4 nM. In assay [4], the Ratio IC50 came to 1000. Further, in assay [2], the inhibition result was “Active”.
With `CNc1ccc(/C=C/c2c(F)cccc2Cl)cn1`, the half-inhibitory concentration (IC50) in assay [3] is 19900 nM; in assay [1], 4 nM. Also, the Ratio IC50 in assay [4] was 5000. Besides, the inhibition entry in assay [2] was “Active”.
With `CNc1ccc(/C=C/c2c(F)cccc2Cl)cc1`, the 50% inhibitory concentration (IC50) in assay [3] is 49800 nM; in assay [1], 7.6 nM. Further, the Ratio IC50 in assay [4] worked out at 6600. For the same compound, the inhibition result in assay [2] was “Active”.
`CN(C)c1ccc(/C=C/c2c(Cl)cccc2Cl)cc1` showed an IC50 in assay [1] of 214 nM. For the same compound, the inhibition entry in assay [2] was “Active”.
In assay [1], `CN(C)c1ccc(/C=C/c2c(Cl)cccc2Cl)cn1` had an IC50 of 30.1 nM. For the same compound, the inhibition result in assay [2] was “Active”.
The compound `CNc1ncc(/C=C/c2c(F)cccc2Cl)cn1` had an IC50 in assay [1] of over 200 nM.
Same read-out and setting: then `CCNc1ccc(/C=C/c2c(F)cccc2F)cn1`, with 31.3 nM; and `CNc1ncc(/C=C/c2c(Cl)cccc2Cl)cn1`, with over 200 nM.
With `CN(C)c1ccc(/C=C/c2c(F)cccc2F)cn1`, in assay [1], the IC50 stood at 13.3 nM. Also, in assay [2], the inhibition entry was “Active”.
For `CN(C)c1ccc(/C=C/c2c(F)cccc2Cl)cc1`, in that order: 19.2 nM and “Active”.
The compound `CNc1ccc(/C=C/c2c(F)cccc2F)cn1` registered an IC50 in assay [1] of 30.1 nM.
`CN(C)c1ncc(/C=C/c2c(F)cccc2F)cn1`: the half-maximal inhibitory concentration (IC50) in assay [3] is 40500 nM; in assay [1], over 200 nM. Further, in assay [4], the Ratio IC50 was determined as 500. Moreover, the inhibition result in assay [2] was “Active”.
Take `CNc1ccc(/C=C/c2c(F)cccc2F)cc1`: the IC50 in assay [3] stood at 49100 nM; in assay [1], 7.6 nM. The Ratio IC50 in assay [4] came to 6500. Moreover, in assay [2], the inhibition entry is “Active”.
In the case of `CCNc1ncc(/C=C/c2c(F)cccc2F)cn1`, the IC50 in assay [1] was over 200 nM.
In assay [1], `CN(C)c1ncc(/C=C/c2c(Cl)cccc2Cl)cn1` came in with a concentration for half-maximal inhibition (IC50) of over 200 nM.
With `CN(C)c1ccc(/C=C/c2c(F)cccc2F)nc1`, the concentration for half-maximal inhibition (IC50) in assay [3] stood at 21100 nM; in assay [1] it was 57.9 nM. Also, the Ratio IC50 in assay [4] stood at 400. Besides, in assay [2], the inhibition result is “Active”.
Regarding `CCNc1ccc(/C=C/c2c(F)cccc2F)cc1`, half-maximal inhibition in assay [1] (IC50) required 200 nM.
In assay [1], `CN(C)c1ccc(/C=C/c2c(Cl)cccc2Cl)nc1` displayed an IC50 of 59.5 nM. Further, the inhibition result in assay [2] is “Active”.
Turning to `CN(C)c1ccc(/C=C/c2c(F)cccc2Cl)cn1`, the IC50 in assay [3] was 59500 nM; in assay [1], 4.7 nM. In addition, in assay [4], the Ratio IC50 turned out to be 12700. Further, the inhibition result in assay [2] was “Active”.
On to `CN(C)c1ccc(/C=C/c2c(F)cccc2F)cc1`, for which, in assay [1], the midpoint of inhibition, the IC50, lay at 26.9 nM. In assay [2], the inhibition entry is “Active”.
